# Assay results reported in ChEMBL document CHEMBL2151023, “2-Alkynoic fatty acids inhibit topoisomerase IB from Leishmania donovani” (Bioorg Med Chem Lett, 2012).
# Active and inactive are the calls of the source. The rule behind the calls is not given here.
# Key:
# Trypanosoma cruzi = assay: Antiprotozoal activity against intracellular Trypanosoma cruzi amastigotes in rat L6 cells; type: functional, organism-based
# [1] = Inhibition of human topoisomerase 1B-mediated relaxation of supercoiled pSK DNA after 30 mins by ethidium bromide staining based agarose gel electrophoresis
# In short: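 Plasmid DNA relaxation assay with the enzyme over 30 min at 37 °C, acid at 3.125–100 μM. Reactions stopped with 1% SDS plus proteinase K. Products resolved on agarose and stained with ethidium bromide, scoring supercoiled, nicked and relaxed topoisomer bands.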
# [2] = target: T1, DNA topoisomerase type IB small subunit (Leishmania major) (UniProt Q95Z89); assay: Inhibition of Leishmania donovani topoisomerase 1B-mediated relaxation of supercoiled pSK DNA at 100 uM preincubated for 15 mins by ethidium bromide staining based agarose gel electrophoresis
# T1 sequence (whole entry): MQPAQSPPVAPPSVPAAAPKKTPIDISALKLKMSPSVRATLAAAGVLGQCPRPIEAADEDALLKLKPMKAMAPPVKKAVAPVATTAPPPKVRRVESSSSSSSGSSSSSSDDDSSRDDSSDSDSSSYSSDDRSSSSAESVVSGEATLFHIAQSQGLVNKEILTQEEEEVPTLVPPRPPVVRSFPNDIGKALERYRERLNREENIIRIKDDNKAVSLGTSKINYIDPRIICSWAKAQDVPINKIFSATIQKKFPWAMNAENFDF
# In short: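 LdTopIB pre-incubated 15 min at 4 °C with 100 µM compound, or with DMSO as control. […] Samples stopped with SDS, digested with proteinase K, phenol-chloroform extracted and resolved on ethidium bromide agarose gel.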
# [3] = target: T1, DNA topoisomerase type IB small subunit (Leishmania major); assay: Inhibition of Leishmania donovani topoisomerase 1B-mediated relaxation of supercoiled pSK DNA at 100 uM after 4 mins by ethidium bromide staining based agarose gel electrophoresis
# In short: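 Stopped with 1% SDS, then digested 1 h at 37°C with 1 mg/ml proteinase K. Extracted with phenol-chloroform and run on 1% agarose containing 40 µg/ml ethidium bromide.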
# [4] = Cytotoxicity against BALB/C mouse macrophages; type: cell-based; conditions: Macrophage
# Leishmania infantum = assay: Induction of apoptosis in Leishmania infantum promastigotes at 400 uM after 24 hrs by AnnexinV-FITC/propidium iodide based FACS flow cytometry; type: functional
# In short: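 L. infantum promastigotes exposed to 400 μM for 24 h, harvested, washed twice in PBS, resuspended at 1×10^6 cells/ml, stained with annexin V-FITC plus propidium iodide for 15 min at room temperature in the dark. Flow cytometry on at least 10,000 gated cells, read as percent of cells per quadrant. Untreated and H2O2-treated cells serve as controls. Representative of three independent trials.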
# Leishmania donovani = assay: Antiprotozoal activity against Leishmania donovani axenic amastigotes; type: functional, organism-based
# [5] = test system: Trypanosoma brucei rhodesiense; assay: Antiprotozoal activity against Trypanosoma brucei rhodesiense bloodstream forms; type: functional, organism-based
# L6 = assay: Cytotoxicity against rat L6 cells; type: cell-based
Compound,IC50 (Trypanosoma cruzi) [µM],EC50 [1] [µM],IC50 [4] [µM],IC50 (Leishmania donovani) [µM],IC50 (L6) [µM],other results
O=C(Cn1ccnc1[N+](=O)[O-])NCc1ccccc1 [BENZNIDAZOLE],1.47,,,,,
CC[C@@]1(O)C(=O)OCc2c1cc1n(c2=O)Cc2cc3ccccc3nc2-1 [CAMPTOTHECIN],,2,0.62,,,inhibition [2]: Active; inhibition [3]: inactive
CCCCCCCCCCCC#CC(=O)O,62.4,> 100,> 100,24.7,40.9,Activity (Leishmania infantum): 1.75%; IC50 [5]: 255 µM
CCCCCCCCCCCCCCCC#CC(=O)O,48.1,51.9,> 100,11,20,Activity (Leishmania infantum): 1.98%; IC50 [5]: 64.5 µM
CCCCCCCCCCCCCCCC(=O)O [PALMITIC ACID],,,,,209,
CCCCCCCCCCCCCCCCOP(=O)([O-])OCC[N+](C)(C)C [MILTEFOSINE],,,,0.49,,
COc1cc([C@@H]2c3cc4c(cc3[C@H](O)[C@H]3COC(=O)[C@H]23)OCO4)cc(OC)c1OC [PODOFILOX],,,,,0.02,
